Experimental data reported in publication PMC9727797 (Molecular Biology of the Cell, 2022).

What was measured:
KIF15-N700 = target: T1, KIF15-N700 (Homo sapiens, UniProt Q9NS87); assay: Microtubule gliding assay; type: biochemical
T1 sequence (Q9NS87 1-700 limits assumed): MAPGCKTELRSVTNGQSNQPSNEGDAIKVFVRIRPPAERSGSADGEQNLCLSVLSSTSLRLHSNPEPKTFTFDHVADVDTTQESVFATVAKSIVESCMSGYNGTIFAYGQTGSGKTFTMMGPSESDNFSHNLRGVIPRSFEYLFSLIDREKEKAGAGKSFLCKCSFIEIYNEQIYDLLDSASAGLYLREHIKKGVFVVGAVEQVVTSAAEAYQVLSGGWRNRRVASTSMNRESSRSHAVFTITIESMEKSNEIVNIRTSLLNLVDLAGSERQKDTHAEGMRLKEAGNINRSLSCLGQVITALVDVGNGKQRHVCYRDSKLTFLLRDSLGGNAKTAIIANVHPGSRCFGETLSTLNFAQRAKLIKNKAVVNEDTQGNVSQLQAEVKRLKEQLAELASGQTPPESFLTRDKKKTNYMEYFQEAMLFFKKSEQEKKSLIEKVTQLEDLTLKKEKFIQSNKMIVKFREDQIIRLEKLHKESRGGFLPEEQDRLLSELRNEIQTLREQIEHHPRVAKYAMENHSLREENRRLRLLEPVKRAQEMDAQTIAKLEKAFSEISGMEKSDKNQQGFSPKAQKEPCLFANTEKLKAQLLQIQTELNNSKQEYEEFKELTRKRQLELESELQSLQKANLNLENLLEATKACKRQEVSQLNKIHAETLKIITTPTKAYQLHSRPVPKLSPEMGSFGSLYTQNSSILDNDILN
Procedure, shortened: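 His6-KIF15-N700 was expressed in High Five insect cells, then purified by Ni-NTA and Superdex 200 gel filtration. Microtubule gliding was imaged every 5 s for 1 min at 100×. Velocity was taken as distance travelled in 1 min, from ≥15 microtubules at each of three slide locations (n ≥ 50 per slide). Concentration-response curves used eight concentrations from 10 nM up to 30 or 100 µM, in triplicate. Single-point derivative tests used 25 µM.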

[1] = test system: KIF15 on spindle microtubules in RPE-1 cells; assay: KIF15 on metaphase spindles; type: cell-based, human; conditions: Fift-IN 25 µM, Munesib-1 50 µM
Procedure, shortened: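 RPE-1 cells on glass coverslips were treated overnight with test compound (25 or 50 µM) or DMSO in normal medium. Cells were fixed in 100% methanol at –20°C for 10 min. Staining used rabbit anti-KIF15 (1:2000, 1 h), FITC anti-α-tubulin (1:500, 30 min) and Hoechst 33342. Max-intensity z-projections were imaged.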

[2] = 24 µM Munesib-1 or 100 µM Fift-IN

## COC(=O)c1ccc2c(c1)N(C)S(=O)(=O)c1cnc(SC)nc1-2 [Munesib-1, Methyl 6-methyl-2-(methylthio)-6H-benzo[c]pyrimido[4,5-e][1,2]thiazine-8-carboxylate 5,5-dioxide]
KIF15-N700; 24 μM Munesib-1
  gliding velocity after removal of compound (wash-out): nearly restored to baseline
  microtubule gliding on addition of compound (wash-in): fully abrogated
KIF15-N700; [2]
  inhibition of microtubule gliding, KIF15: robustly inhibited
  reversibility of inhibition (washout experiment): reversible inhibitor
KIF15-N700; 25 µM, singlicate
  % inhibition of KIF15 microtubule gliding activity: completely eliminates
KIF15-N700; IC50, microtubule gliding assay, KIF15-N700
  IC50: 400 nM
KIF15-N700; in vitro ATPase and microtubule gliding assays
  fold stronger inhibitory action against KIF15 than Fift-IN: roughly 10 fold
[1]
  amount of KIF15 on metaphase spindle: little effect
